Results reported in ChEMBL document CHEMBL1123589, “Phenylpiperazine-based radiopharmaceuticals for brain imaging. 3. Synthesis and evaluation of radioiodinated 1-alkyl-4-phenylpiperazines” (J Med Chem, 1987).

Assays:
Details in all cases: in vivo
[1] = system: Rattus norvegicus; assay: The biodistribution of the [125I]-labeled compound in rats after intravenous injection was evaluated in muscle at 1.00 hrs (ID.kg/g); format: ADME, organism-based, Muscle tissue
Summary of the method: (§1)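 Male Sprague-Dawley rats (250–300 g) under ether anesthesia given iv 0.1 mL saline containing 10–15 μCi of NCA ¹²⁵I-labeled agent (chloramine-T iodination, HPLC-purified). Groups of 3 killed at 0.25, 1 and 4 h. Blood and tissues excised, weighed and γ-counted. Values are mean (range) of % injected dose × body mass (kg) per gram of tissue.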

[2] = system: Rattus norvegicus; assay: The biodistribution of the [125I]-labeled compound in rats after intravenous injection was evaluated in muscle at 0.25 hrs (ID.kg/g); format: ADME, organism-based, Muscle tissue; summary of the method: as §1
[3] = system: Rattus norvegicus; assay: The biodistribution of the [125I]-labeled compound in rats after intravenous injection was evaluated in thyroid at 0.25 hrs; value ranges from 1.44-2.04 (ID.kg/g); format: ADME, organism-based, Thyroid gland; summary of the method: as §1
[4] = system: Rattus norvegicus; assay: The biodistribution of the [125I]-labeled compound in rats after intravenous injection was evaluated in adrenal at 4.00 hrs; value ranges from 1.09-1.22 (ID.kg/g); format: ADME, organism-based
Summary of the method: (§2)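 Male Sprague-Dawley rats (250–300 g) under ether anesthesia were given an iv injection of no-carrier-added 125I-labelled agent (10–15 μCi in 0.1 mL saline). The agent was iodinated with chloramine-T in acetate buffer and purified by C-18 HPLC. Groups of N = 3 were killed at 0.25, 1 and 4 h. Blood and tissues were weighed and γ-counted. Values are % ID·kg/g, mean (range).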

[5] = system: Rattus norvegicus; assay: The biodistribution of the [125I]-labeled compound in rats after intravenous injection was evaluated in liver at 1.00 hr 0.46-0.90 (ID.kg/g); format: ADME, organism-based
Summary of the method: (§3)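 Male Sprague-Dawley rats (250–300 g), under ether anesthesia, given 10–15 μCi of the NCA ¹²⁵I-labeled agent iv in 0.1 mL saline. Groups of N = 3 were killed at 0.25, 1 or 4 h. Blood and tissues were removed, weighed and counted in a γ-well scintillation counter. Values are mean % ID·kg/g (range).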

[6] = system: Rattus norvegicus; assay: The biodistribution of the [125I]-labeled compound in rats after intravenous injection was evaluated in blood at 4.00 hrs (ID.kg/g); format: ADME, organism-based; summary of the method: as §2
[7] = system: Rattus norvegicus; assay: The biodistribution of the [125I]-labeled compound in rats after intravenous injection was evaluated in fat at 4.00 hrs; value ranges from 0.02-0.04 (ID.kg/g); format: ADME, organism-based, Adipose tissue; summary of the method: as §2
[8] = system: Rattus norvegicus; assay: The biodistribution of the [125I]-labeled compound in rats after intravenous injection was evaluated in muscle at 4.00 hrs (ID.kg/g); format: ADME, organism-based, Muscle tissue; summary of the method: as §1
[9] = system: Rattus norvegicus; assay: The biodistribution of the [125I]-labeled compound in rats after intravenous injection was evaluated in kidney at 1.00 hrs; value ranges from 0.35-0.42 (ID.kg/g); format: ADME, organism-based; summary of the method: as §3
[10] = system: Rattus norvegicus; assay: The biodistribution of the [125I]-labeled compound in rats after intravenous injection was evaluated in lung at 1.00 hrs; value ranges from 0.65-0.85 (ID.kg/g); format: ADME, organism-based; summary of the method: as §3
[11] = system: Rattus norvegicus; assay: The biodistribution of the [125I]-labeled compound in rats after intravenous injection was evaluated in adrenal at 1.00 hrs; value ranges from 0.78-1.46 (ID.kg/g); format: ADME, organism-based; summary of the method: as §2
[12] = system: Rattus norvegicus; assay: The biodistribution of the [125I]-labeled compound in rats after intravenous injection was evaluated in liver at 0.25 hr; value ranges from; value ranges from 0.45-0.60 (ID.kg/g); format: ADME, organism-based; summary of the method: as §3
[13] = system: Rattus norvegicus; assay: The biodistribution of the [125I]-labeled compound in rats after intravenous injection was evaluated in kidney at 4.00 hrs; value ranges from. 28-0.30(ID.kg/g); format: ADME, organism-based; summary of the method: as §3
[14] = system: Rattus norvegicus; assay: The biodistribution of the [125I]-labeled compound in rats after intravenous injection was evaluated in thyroid at 1.00 hrs; value ranges from 1.41-1.72 (ID.kg/g); format: ADME, organism-based, Thyroid gland; summary of the method: as §1
[15] = system: Rattus norvegicus; assay: The biodistribution of the [125I]-labeled compound in rats after intravenous injection was evaluated in heart at 1.00 hrs; value ranges from 0.14-0.18 (ID.kg/g); format: ADME, organism-based; summary of the method: as §3
[16] = system: Rattus norvegicus; assay: The biodistribution of the [125I]-labeled compound in rats after intravenous injection was evaluated in heart at 0.25 hrs (ID.kg/g); format: ADME, organism-based; summary of the method: as §2
[17] = system: Rattus norvegicus; assay: The biodistribution of the [125I]-labeled compound in rats after intravenous injection was evaluated in liver at 4.00 hrs (ID.kg/g); format: ADME, organism-based; summary of the method: as §3
[18] = system: Rattus norvegicus; assay: The biodistribution of the [125I]-labeled compound in rats after intravenous injection was evaluated in blood at 1.00 hrs (ID.kg/g); format: ADME, organism-based; summary of the method: as §2
[19] = system: Rattus norvegicus; assay: The biodistribution of the [125I]-labeled compound in rats after intravenous injection was evaluated in adrenal at 0.25 hrs; value ranges from 0.84-0.91 (ID.kg/g); format: ADME, organism-based; summary of the method: as §2
[20] = system: Rattus norvegicus; assay: The biodistribution of the [125I]-labeled compound in rats after intravenous injection was evaluated in thyroid at 4.00 hrs; value ranges from 2.64-2.80 (ID.kg/g); format: ADME, organism-based, Thyroid gland; summary of the method: as §1
[21] = system: Rattus norvegicus; assay: The biodistribution of the [125I]-labeled compound in rats after intravenous injection was evaluated in heart at 4.00 hrs; value ranges from 0.11-0.13 (ID.kg/g); format: ADME, organism-based; summary of the method: as §3
[22] = system: Rattus norvegicus; assay: The biodistribution of the [125I]-labeled compound in rats after intravenous injection was evaluated in fat at 0.25 hr (ID. kg/g); format: ADME, organism-based, Adipose tissue; summary of the method: as §2
[23] = system: Rattus norvegicus; assay: The biodistribution of the [125I]-labeled compound in rats after intravenous injection was evaluated in brain at 0.25 hrs; value ranges from 0.10-0.16 (ID.kg/g); format: ADME, organism-based; summary of the method: as §2
[24] = system: Rattus norvegicus; assay: The biodistribution of the [125I]-labeled compound in rats after intravenous injection was evaluated in brain at 1.00 hrs; value ranges from 0.08-0.10 (ID.kg/g); format: ADME, organism-based; summary of the method: as §2
[25] = system: Rattus norvegicus; assay: The biodistribution of the [125I]-labeled compound in rats after intravenous injection was evaluated in brain at 4.00 hrs (ID.kg/g); format: ADME, organism-based; summary of the method: as §2
[26] = system: Rattus norvegicus; assay: The biodistribution of the [125I]-labeled compound in rats after intravenous injection was evaluated in lung at 0.25 hrs; value ranges from 1.0-1.14 (ID.kg/g); format: ADME, organism-based; summary of the method: as §3
[27] = system: Rattus norvegicus; assay: The biodistribution of the [125I]-labeled compound in rats after intravenous injection was evaluated in kidney at 0.25 hr; value ranges from 0.35-0.39 (ID.kg/g); format: ADME, organism-based; summary of the method: as §3
[28] = system: Rattus norvegicus; assay: The biodistribution of the [125I]-labeled compound in rats after intravenous injection was evaluated in fat at 1.00 hrs (ID.kg/g); format: ADME, organism-based, Adipose tissue; summary of the method: as §2
[29] = system: Rattus norvegicus; assay: The biodistribution of the [125I]-labeled compound in rats after intravenous injection was evaluated in lung at 4.00 hrs; value ranges from 0.53-0.59 (ID.kg/g); format: ADME, organism-based; summary of the method: as §1
[30] = system: Rattus norvegicus; assay: The biodistribution of the [125I]-labeled compound in rats after intravenous injection was evaluated in blood at 0.25 hrs (ID.kg/g); format: ADME, organism-based; summary of the method: as §2

`CCCCCCN1CCN(c2ccc(I)cc2)CC1` gave a Biodistribution [1] of 0.02 %ID·kg/g, a Biodistribution [2] of 0.03 % ID·kg/g and a Biodistribution [3] of 2.04%. It also gave a Biodistribution [4] of 1.22%, a Biodistribution [5] of 0.9% and a Biodistribution [6] of 0.01 % ID·kg/g. It also gave a Biodistribution [7] of 0.04%, a Biodistribution [8] of 0.02 %ID·kg/g and a Biodistribution [9] of 0.42%. It also gave a Biodistribution [10] of 0.85%, a Biodistribution [11] of 1.46% and a Biodistribution [12] of 0.6%. It also gave a Biodistribution [13] of 0.3%, a Biodistribution [14] of 1.72% and a Biodistribution [15] of 0.18%. It also gave a Biodistribution [16] of 0.24%, a Biodistribution [17] of 0.78% and a Biodistribution [18] of 0.01 % ID·kg/g. It also gave a Biodistribution [19] of 0.91%, a Biodistribution [20] of 2.8% and a Biodistribution [21] of 0.13%. For the same compound, the Biodistribution [22] was 0.01 % ID·kg/g, the Biodistribution [23] was 0.16% and the Biodistribution [24] was 0.1%. It also gave a Biodistribution [25] of 0.09%, a Biodistribution [26] of 1.14% and a Biodistribution [27] of 0.39%. The Biodistribution [28] was 0.02 % ID·kg/g, the Biodistribution [29] was 0.59% and the Biodistribution [30] was 0.01 % ID·kg/g.
